Measurements as given in ChEMBL document CHEMBL1131139, “Synthesis and antibacterial activity of ketolides (6-O-methyl-3-oxoerythromycin derivatives): a new class of antibacterials highly potent against macrolide-resistant and -susceptible respiratory pathogens” (1998).
Converted amounts (≈) assume the structure as drawn.

Assays:
Format in all cases: functional
Streptococcus pneumoniae [1] = experiment: In vitro inhibitory activity against Streptococcus pneumoniae (032UC1)
Method in brief: (§1)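 Two-fold agar dilution on Mueller-Hinton agar (pH 7.4). Inoculum from overnight plate cultures suspended in Mueller-Hinton broth, adjusted to 10^9 CFU/mL, diluted 1:200 and spotted by multipoint inoculator at about 10^4 CFU/spot. Plates incubated 37 °C for 20 h. MIC taken as lowest concentration with no visible growth.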

Staphylococcus aureus [2] = experiment: In vitro inhibitory activity against Staphylococcus aureus (011UC4); method in brief: as §1
Haemophilus influenzae [3] = experiment: In vitro inhibitory activity against Haemophilus influenzae (351HT3); method in brief: as §1
Streptococcus pyogenes = experiment: In vitro inhibitory activity against Streptococcus pyogenes (02A1UC1); method in brief: as §1
Staphylococcus aureus [4] = experiment: In vitro inhibitory activity against Staphylococcus aureus (EryRi 011GO25i); method in brief: as §1
Streptococcus pneumoniae [5] = experiment: In vitro inhibitory activity against Streptococcus pneumoniae (EryRi 030SJ5i); method in brief: as §1
[6] = system: Staphylococcus epidermidis; experiment: In vitro inhibitory activity against Staphylococcus epidermidis (EryRi 012GO11i); method in brief: as §1
Haemophilus influenzae [7] = experiment: In vitro inhibitory activity against Haemophilus influenzae (351CB12); method in brief: as §1
Escherichia coli = experiment: In vitro inhibitory activity against Escherichia coli (250 UC5); method in brief: as §1
Streptococcus pneumoniae [8] = experiment: In vitro inhibitory activity against Streptococcus pneumoniae (EryRc 030SJ1); method in brief: as §1
Staphylococcus aureus [9] = experiment: In vitro inhibitory activity against Staphylococcus aureus (EryRc 011CB20); method in brief: as §1

| MIC (Streptococcus pneumoniae [1]) [µg/mL] | MIC (Staphylococcus aureus [2]) [µg/mL] | MIC (Haemophilus influenzae [3]) [µg/mL] | MIC (Streptococcus pyogenes) [µg/mL] | MIC (Staphylococcus aureus [4]) [µg/mL] | MIC (Streptococcus pneumoniae [5]) [µg/mL] | MIC [6] [µg/mL] | MIC (Haemophilus influenzae [7]) [µg/mL] | MIC (Escherichia coli) [µg/mL] | MIC (Streptococcus pneumoniae [8]) [µg/mL] | MIC (Staphylococcus aureus [9]) [µg/mL] | Compound |
| --- | --- | --- | --- | --- | --- | --- | --- | --- | --- | --- | --- |
| 0.02 (≈ 0.0242 µM) | 0.08 (≈ 0.0968 µM) | 1.2 (≈ 1.45 µM) | 0.02 (≈ 0.0242 µM) | 0.08 (≈ 0.0968 µM) | 0.02 (≈ 0.0242 µM) | 0.04 (≈ 0.0484 µM) | 1.2 (≈ 1.45 µM) | 40 (≈ 48.4 µM) | 0.6 (≈ 0.726 µM) | 40 (≈ 48.4 µM) | CC[C@H]1OC(=O)[C@H](C)C(=O)[C@H](C)[C@@H](O[C@@H]2O[C@H](C)C[C@H](N(C)C)[C@H]2O)[C@](C)(OC)C[C@@H](C)C(=O)[C@H](C)[C@H]2N(CCCCc3ccnc4ccc(OC)cc34)C(=O)O[C@]12C |
| 0.04 (≈ 0.0611 µM) | 1.2 (≈ 1.83 µM) | 40 (≈ 61.1 µM) | 0.15 (≈ 0.229 µM) | 5 (≈ 7.64 µM) | 40 (≈ 61.1 µM) | 40 (≈ 61.1 µM) | 40 (≈ 61.1 µM) | 40 (≈ 61.1 µM) | 40 (≈ 61.1 µM) | 40 (≈ 61.1 µM) | CCCN1C(=O)O[C@]2(C)[C@@H](CC)OC(=O)[C@H](C)C(=O)[C@H](C)[C@@H](O[C@@H]3O[C@H](C)C[C@H](N(C)C)[C@H]3O)[C@](C)(OC)C[C@@H](C)C(=O)[C@H](C)[C@@H]12 |
| 0.08 (≈ 0.0968 µM) | 0.6 (≈ 0.726 µM) | 20 (≈ 24.2 µM) | 0.08 (≈ 0.0968 µM) | 0.6 (≈ 0.726 µM) | 0.3 (≈ 0.363 µM) | 0.6 (≈ 0.726 µM) | 5 (≈ 6.05 µM) | 40 (≈ 48.4 µM) | 1.2 (≈ 1.45 µM) | 10 (≈ 12.1 µM) | CCCCCCCCCCN1CCCC(O/N=C2\[C@H](C)C[C@@](C)(OC)[C@H](O[C@@H]3O[C@H](C)C[C@H](N(C)C)[C@H]3O)[C@@H](C)C(=O)[C@@H](C)C(=O)O[C@H](CC)[C@@](C)(O)[C@H](O)[C@H]2C)C1 (stereo not given in full) |
| 40 | 40 | 40 | 40 | 40 | 40 | 40 | 40 | 40 | 40 | 40 | CC[C@H]1OC(=O)[C@H](C)C(=O)[C@H](C)[C@@H](O[C@@H]2O[C@H](C)C[C@H](N(C)C)[C@H]2O)[C@](C)(OC)C[C@@H](C)/C(=N\OC[C@@H](N)C(=O)[O-])[C@H](C)[C@@H](O)[C@]1(C)O.[K+] |
| 0.02 (≈ 0.0221 µM) | 0.3 (≈ 0.331 µM) | 2.5 (≈ 2.76 µM) | 0.04 (≈ 0.0442 µM) | 20 (≈ 22.1 µM) | 1.2 (≈ 1.33 µM) | 40 (≈ 44.2 µM) | 2.5 (≈ 2.76 µM) | 40 (≈ 44.2 µM) | 10 (≈ 11 µM) | 20 (≈ 22.1 µM) | CC[C@H]1OC(=O)[C@H](C)[C@@H](O[C@H]2C[C@@](C)(OC)[C@@H](O)[C@H](C)O2)[C@H](C)[C@@H](O[C@@H]2O[C@H](C)C[C@H](N(C)C)[C@H]2O)[C@](C)(OC)C[C@@H](C)C(=O)[C@H](C)[C@H]2N(CCCCc3ccccc3)C(=O)O[C@]12C |
| 0.3 (≈ 0.41 µM) | 1.2 (≈ 1.64 µM) | 40 (≈ 54.7 µM) | 0.15 (≈ 0.205 µM) | 2.5 (≈ 3.42 µM) | 20 (≈ 27.4 µM) | 1.2 (≈ 1.64 µM) | 10 (≈ 13.7 µM) | 40 (≈ 54.7 µM) | 40 (≈ 54.7 µM) | 40 (≈ 54.7 µM) | CC[C@H]1OC(=O)[C@H](C)C(=O)[C@H](C)[C@@H](O[C@@H]2O[C@H](C)C[C@H](N(C)C)[C@H]2O)[C@](C)(OC)C[C@@H](C)C(=O)[C@H](C)[C@H]2N(CCCc3ccccc3)C(=O)O[C@]12C |
| 0.02 (≈ 0.0257 µM) | 0.04 (≈ 0.0513 µM) | 1.2 (≈ 1.54 µM) | 0.02 (≈ 0.0257 µM) | 0.6 (≈ 0.77 µM) | 0.08 (≈ 0.103 µM) | 0.15 (≈ 0.192 µM) | 1.2 (≈ 1.54 µM) | 40 (≈ 51.3 µM) | 2.5 (≈ 3.21 µM) | 10 (≈ 12.8 µM) | CC[C@H]1OC(=O)[C@H](C)C(=O)[C@H](C)[C@@H](O[C@@H]2O[C@H](C)C[C@H](N(C)C)[C@H]2O)[C@](C)(OC)C[C@@H](C)C(=O)[C@H](C)[C@H]2N(CCCCc3cccc(Cl)c3)C(=O)O[C@]12C |
| 0.15 (≈ 0.204 µM) | 0.6 (≈ 0.815 µM) | 40 (≈ 54.4 µM) | 0.6 (≈ 0.815 µM) | 5 (≈ 6.79 µM) | 40 (≈ 54.4 µM) | 5 (≈ 6.79 µM) | 40 (≈ 54.4 µM) | 40 (≈ 54.4 µM) | 40 (≈ 54.4 µM) | 40 (≈ 54.4 µM) | CC[C@H]1OC(=O)[C@H](C)C(=O)[C@H](C)[C@@H](O[C@@H]2O[C@H](C)C[C@H](N(C)C)[C@H]2O)[C@](C)(OC)C[C@@H](C)/C(=N\OCCNCc2ccccc2)[C@H](C)[C@@H](O)[C@]1(C)O |
| 0.02 (≈ 0.0268 µM) | 0.08 (≈ 0.107 µM) | 1.2 (≈ 1.61 µM) | 0.02 (≈ 0.0268 µM) | 0.15 (≈ 0.201 µM) | 0.3 (≈ 0.403 µM) | 0.04 (≈ 0.0537 µM) | 2.5 (≈ 3.36 µM) | 40 (≈ 53.7 µM) | 0.15 (≈ 0.201 µM) | 40 (≈ 53.7 µM) | CC[C@H]1OC(=O)[C@H](C)C(=O)[C@H](C)[C@@H](O[C@@H]2O[C@H](C)C[C@H](N(C)C)[C@H]2O)[C@](C)(OC)C[C@@H](C)C(=O)[C@H](C)[C@H]2N(CCCCc3ccccc3)C(=O)O[C@]12C |
| 0.3 (≈ 0.49 µM) | 5 (≈ 8.16 µM) | 20 (≈ 32.6 µM) | 2.5 (≈ 4.08 µM) | 40 (≈ 65.3 µM) | 40 (≈ 65.3 µM) | 40 (≈ 65.3 µM) | 20 (≈ 32.6 µM) | 40 (≈ 65.3 µM) | 40 (≈ 65.3 µM) | 40 (≈ 65.3 µM) | CC[C@H]1OC(=O)[C@H](C)C(=O)[C@H](C)[C@@H](O[C@@H]2O[C@H](C)C[C@H](N(C)C)[C@H]2O)[C@](C)(OC)C[C@@H](C)C(=O)[C@@H](C)[C@H]2NC(=O)O[C@@]21C |
